The values that follow come from article PMC4303305 (Biochemistry, 2014).

Data set [1] can be described thus: Size-exclusion FPLC retention of nitrophorins, mutants and ligand complexes. Type of data set: physicochemical, Rhodnius prolixus. To be noted: for dimer formation: under any conditions / at any pH. Put shortly:
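Analytical run on Superdex75 at 4 °C in 100 mM sodium acetate, NaCl added to 220 mM total ionic strength. Protein at 1 mM was run at pH 5.0, 5.25, 5.5 and 5.75. Separately, protein from 1 to 0.025 mM was run at pH 5.0. Elution position compared with molecular weight standards.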
For orientation: SEC sorts molecules by how far they enter the pores of the column.

Data set [2] can be described thus: Stopped-flow kinetics of release of NO from the nitrophorins. Type of data set: binding, Rhodnius prolixus. To be noted: 5–10 μM in 100 mM sodium phosphate buffer. A digest of the protocol: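 Stopped-flow measurement of NO release from NO-bound nitrophorins with native or M0-bearing N-termini. Dissociation Kd obtained at pH 5.0 and 7.5 in dilute solution, 5–10 μM protein in 100 mM sodium phosphate buffer.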

The conditions of data set [3]: cited from earlier work.
Data set [4] is classed as physicochemical, Rhodnius prolixus. Particulars: pH 7.3; 0.88 mM; NO bound. Put shortly:
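Recombinant nitrophorin refolded from inclusion bodies, reconstituted with excess hemin at pH 7.5, then purified by size-exclusion at pH 5.0. ¹H{¹⁵N} HSQC spectra recorded across pH: 0.2 mM protein at pH 5.0, 5.5 and 6.0; 0.8 mM at pH 6.5. pH 6.5 peaks assigned from pH 7.3 assignments, following cross-peaks through intermediate spectra. NO-bound sample run at 3.7 mM and after dilution to 0.88 mM.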

Entries after “also recorded” stand apart in the source; their conditions may differ. Read-outs that look alike come from different tables or passages of the source.

B1: NP1(K1A) (protein)
chain: ACTKNALAQTGFNKDKYFNGDVWYVTDYLDLEPDDVPKRYCAALAAGTASGKLKEALYHYDPKTQDTFYDVSELQEESPGKYTANFKKVEKNGNVKVDVTSGNYYTFTVMYADDSSALIHTCLHKGNKDLGDLYAVLNRNKDTNAGDKVKGAVTAASLKFSDFISTKDNKCEYDNVSLKSLLTK
Regarding B1, the “monomer or dimer on the size-exclusion column” value (shortened to “monomer or dimer”) in data set [1] (pH 5.0) was “broad peak that encompasses the retention times expected for a dimer and a monomer”; in data set [1] (pH 5.0, NO added / bound), “form dimers; also recorded: two peaks, the first of which is the dimer”.

B2: (M0)NP1sym: (M0)NP1 containing the symmetrical heme, 2,4-dimethyldeuterohemin (protein, UniProt Q26239 24-207, looked up)
Nitrophorin-1: KCTKNALAQTGFNKDKYFNGDVWYVTDYLDLEPDDVPKRYCAALAAGTASGKLKEALYHYDPKTQDTFYDVSELQEESPGKYTANFKKVEKNGNVKVDVTSGNYYTFTVMYADDSSALIHTCLHKGNKDLGDLYAVLNRNKDTNAGDKVKGAVTAASLKFSDFISTKDNKCEYDNVSLKSLLTK
modifications: Met0; 2,4-dimethyldeuterohemin heme
For the molecule B2, the entries for the “NO Kd (NO dissociation)” value in data set [2] (pH 5.0) and in data set [2] (pH 7.5) were 0.218 ± 0.004 s^–1 and 2.66 ± 0.27 s^–1, respectively.

B3: Nat. N-term NP1 ^c: native N-terminal NP1 (N-terminus KC...) (protein, UniProt Q26239 24-207, looked up)
Nitrophorin-1: KCTKNALAQTGFNKDKYFNGDVWYVTDYLDLEPDDVPKRYCAALAAGTASGKLKEALYHYDPKTQDTFYDVSELQEESPGKYTANFKKVEKNGNVKVDVTSGNYYTFTVMYADDSSALIHTCLHKGNKDLGDLYAVLNRNKDTNAGDKVKGAVTAASLKFSDFISTKDNKCEYDNVSLKSLLTK
As to B3, the results for the “NO Kd (NO dissociation)” value in data set [2] (pH 5.0) and in data set [2] (pH 7.5) were 0.032 ± 0.011 s^–1 and 1.11 ± 0.04 s^–1, respectively.

B4: native N-terminal NP1: NP1 expressed with a leader sequence, giving the native N-terminus KCTK... (protein)
chain: KCTKNALAQTGFNKDKYFNGDVWYVTDYLDLEPDDVPKRYCAALAAGTASGKLKEALYHYDPKTQDTFYDVSELQEESPGKYTANFKKVEKNGNVKVDVTSGNYYTFTVMYADDSSALIHTCLHKGNKDLGDLYAVLNRNKDTNAGDKVKGAVTAASLKFSDFISTKDNKCEYDNVSLKSLLTK
modifications: left off: His6, C-terminal, kept
As for B4, the “monomer or dimer” value in data set [1] (pH 5.0, NO added / bound) is on record as “form dimers”.

B5: A1K: site-directed mutant of NP4, M0 present (N-terminus MKCTK...) (protein)
chain: MKCTKNAIAQTGFNKDKYFNGDVWYVTDYLDLEPDDVPKRYCAALAAGTASGKLKEALYHYDPKTQDTFYDVSELQVESLGKYTANFKKVDKNGNVKVAVTAGNYYTFTVMYADDSSALIHTCLHKGNKDLGDLYAVLNRNKDAAAGDKVKSAVSAATLEFSKFISTKENNCAYDNDSLKSLLTK
In the case of B5, the “monomer or dimer” value in data set [1] (pH 5.0) is on record as “monomer”.

B6: (M0)NP1: recombinant NP1 retaining methionine M0 at the N-terminus (MKCTK...) (protein)
chain: MKCTKNALAQTGFNKDKYFNGDVWYVTDYLDLEPDDVPKRYCAALAAGTASGKLKEALYHYDPKTQDTFYDVSELQEESPGKYTANFKKVEKNGNVKVDVTSGNYYTFTVMYADDSSALIHTCLHKGNKDLGDLYAVLNRNKDTNAGDKVKGAVTAASLKFSDFISTKDNKCEYDNVSLKSLLTK
Consider B6, for which the “NO Kd (NO dissociation)” value in data set [2] (pH 5.0) is recorded as 0.426 ± 0.005 s^–1; in data set [2] (pH 7.5), 2.32 ± 0.07 s^–1; in data set [3] (column pH 7.5, measured at pH 8.0 rather than pH 7.5 (footnote a)), 2.2 ± 0.01 ^a s^–1; in data set [3] (pH 5.0, ref 17) it was 0.20 ± 0.01 s^–1. Also, the “monomer or dimer” value in data set [1] (pH 5.0) was “not a dimer”. The dimer formation entry is “do not form dimers” in data set [1] and “not a dimer at any pH” in data set [1] (listed as recombinant NP1).

B7: D30A (protein)
chain: ACTKNAIAQTGFNKDKYFNGDVWYVTDYLALEPDDVPKRYCAALAAGTASGKLKEALYHYDPKTQDTFYDVSELQVESLGKYTANFKKVDKNGNVKVAVTAGNYYTFTVMYADDSSALIHTCLHKGNKDLGDLYAVLNRNKDAAAGDKVKSAVSAATLEFSKFISTKENNCAYDNDSLKSLLTK
With B7, in data set [1] (pH 5.0), the “monomer or dimer” value is on record as “monomers”.

B8: NP4 apoprotein: NP4 without heme (protein)
chain: ACTKNAIAQTGFNKDKYFNGDVWYVTDYLDLEPDDVPKRYCAALAAGTASGKLKEALYHYDPKTQDTFYDVSELQVESLGKYTANFKKVDKNGNVKVAVTAGNYYTFTVMYADDSSALIHTCLHKGNKDLGDLYAVLNRNKDAAAGDKVKSAVSAATLEFSKFISTKENNCAYDNDSLKSLLTK
For B8, the “monomer or dimer” value in data set [1] (pH 5.0) is “monomeric”.

B9: D30N (protein)
chain: ACTKNAIAQTGFNKDKYFNGDVWYVTDYLNLEPDDVPKRYCAALAAGTASGKLKEALYHYDPKTQDTFYDVSELQVESLGKYTANFKKVDKNGNVKVAVTAGNYYTFTVMYADDSSALIHTCLHKGNKDLGDLYAVLNRNKDAAAGDKVKSAVSAATLEFSKFISTKENNCAYDNDSLKSLLTK
Take B9: the “monomer or dimer” value in data set [1] (pH 5.0) is on record as “monomers”.

B10: K125A (protein)
chain: ACTKNAIAQTGFNKDKYFNGDVWYVTDYLDLEPDDVPKRYCAALAAGTASGKLKEALYHYDPKTQDTFYDVSELQVESLGKYTANFKKVDKNGNVKVAVTAGNYYTFTVMYADDSSALIHTCLHAGNKDLGDLYAVLNRNKDAAAGDKVKSAVSAATLEFSKFISTKENNCAYDNDSLKSLLTK
In the case of B10, the “monomer or dimer” value in data set [1] (pH 5.0) is on record as “dimers”.

B11: R39A (protein)
chain: ACTKNAIAQTGFNKDKYFNGDVWYVTDYLDLEPDDVPKAYCAALAAGTASGKLKEALYHYDPKTQDTFYDVSELQVESLGKYTANFKKVDKNGNVKVAVTAGNYYTFTVMYADDSSALIHTCLHKGNKDLGDLYAVLNRNKDAAAGDKVKSAVSAATLEFSKFISTKENNCAYDNDSLKSLLTK
As to B11, the “monomer or dimer” value in data set [1] (pH 5.0) is listed as “dimers”.

B12: NP4-ImH: NP4 with imidazole bound (protein)
chain: ACTKNAIAQTGFNKDKYFNGDVWYVTDYLDLEPDDVPKRYCAALAAGTASGKLKEALYHYDPKTQDTFYDVSELQVESLGKYTANFKKVDKNGNVKVAVTAGNYYTFTVMYADDSSALIHTCLHKGNKDLGDLYAVLNRNKDAAAGDKVKSAVSAATLEFSKFISTKENNCAYDNDSLKSLLTK
For the molecule B12, in data set [1] (pH 5.0), the “monomer or dimer” value was “dimers”.

B13: Hm complex: NP4 with histamine bound to the heme iron (protein)
chain: ACTKNAIAQTGFNKDKYFNGDVWYVTDYLDLEPDDVPKRYCAALAAGTASGKLKEALYHYDPKTQDTFYDVSELQVESLGKYTANFKKVDKNGNVKVAVTAGNYYTFTVMYADDSSALIHTCLHKGNKDLGDLYAVLNRNKDAAAGDKVKSAVSAATLEFSKFISTKENNCAYDNDSLKSLLTK
As to B13, the “monomer or dimer” value in data set [1] (all pH values, including those below 6.0) is “monomer”; in data set [1] (pH 5.0) it was “monomer”.

B14: K38A (protein)
chain: ACTKNAIAQTGFNKDKYFNGDVWYVTDYLDLEPDDVPARYCAALAAGTASGKLKEALYHYDPKTQDTFYDVSELQVESLGKYTANFKKVDKNGNVKVAVTAGNYYTFTVMYADDSSALIHTCLHKGNKDLGDLYAVLNRNKDAAAGDKVKSAVSAATLEFSKFISTKENNCAYDNDSLKSLLTK
Regarding B14, in data set [1] (pH 5.0), the “monomer or dimer” value is “dimers”.

B15: NP4-NO: NP4 with nitric oxide bound to the heme (protein)
chain: ACTKNAIAQTGFNKDKYFNGDVWYVTDYLDLEPDDVPKRYCAALAAGTASGKLKEALYHYDPKTQDTFYDVSELQVESLGKYTANFKKVDKNGNVKVAVTAGNYYTFTVMYADDSSALIHTCLHKGNKDLGDLYAVLNRNKDAAAGDKVKSAVSAATLEFSKFISTKENNCAYDNDSLKSLLTK
As to B15, the “monomer or dimer” value in data set [1] (pH 5.0) is listed as “dimer”. The “state of the dimer” value in data set [4] is “still highly dimerized”.

B16: K125E (protein)
chain: ACTKNAIAQTGFNKDKYFNGDVWYVTDYLDLEPDDVPKRYCAALAAGTASGKLKEALYHYDPKTQDTFYDVSELQVESLGKYTANFKKVDKNGNVKVAVTAGNYYTFTVMYADDSSALIHTCLHEGNKDLGDLYAVLNRNKDAAAGDKVKSAVSAATLEFSKFISTKENNCAYDNDSLKSLLTK
In the case of B16, the “monomer or dimer” value in data set [1] (pH 5.0) is “dimers”.
